Data reported in ChEMBL document CHEMBL3045217, “Factors affecting the synergy of thiabendazole, sodium bicarbonate, and heat to control postharvest green mold of citrus fruit” (J Agric Food Chem, 2008).

Key:
Fruit surface [1] = assay: Drug residues on Citrus sinensis cvs. Salustiana (Salustiana oranges) fruit surface at 600 mg/L treated for 1 min at 50 degC postharvest measured after overnight incubation at 17 degC by GC analysis; type: ADME
Summary of the method: (§1)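 'Salustiana' oranges were washed with water and air-dried. They were dipped 1 or 3 min in TBZ 600 mg/L at 20 or 50 °C, or 1 min in TBZ 600 mg/L plus 2% SBC at 20 °C, then dried overnight at 17 °C in the dark. Surface residue was taken by water extraction and wax residue by chloroform extraction. Inner residue was measured in fruit after both extractions. Extracts were dried under N2, taken up in acetone and analysed by GC. Values are mg/kg on a whole-fruit basis.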

Penicillium digitatum [2] = assay: (§2) Fungicidal activity against TBZ-resistant Penicillium digitatum infected Valencia oranges assessed as postharvest green mold incidence at 600 mg/L treated for 1 min at 20 degC at 20 hr after fungal conidial inoculation measured after 7 days of storage at 20 degC in presence of 1% SBC (water Rvb = 54.2%); type: functional
Penicillium digitatum [3] = assay: Fungicidal activity against Penicillium digitatum infected Valenica oranges assessed as fruit weight loss at 200 mg/L treated for 1 min at 50 degC postharvest at 20 hr after fungal conidial inoculation measured after 21 days of storage at 17 degC (water Rvb = 8.83%); type: functional
Inner fruit [4] = assay: Drug residues in Citrus sinensis cvs. Salustiana (Salustiana oranges) inner fruit at 600 mg/L treated for 3 min at 50 degC postharvest measured after overnight incubation at 17 degC by GC analysis; type: ADME; settings: 0.05 h; summary of the method: as §1
Penicillium digitatum [5] = assay: Fungicidal activity against Penicillium digitatum infected Valenica oranges assessed as fruit weight loss at 400 mg/L treated for 1 min at 40 degC postharvest at 20 hr after fungal conidial inoculation measured after 14 days of storage at 17 degC (water Rvb = 6.24%); type: functional
Penicillium digitatum [6] = assay: Fungicidal activity against TBZ-sensitive Penicillium digitatum infected Nova mandarins assessed as postharvest green mold incidence at 200 mg/L treated for 1 min at 50 degC at 20 hr after fungal conidial inoculation measured after 5 days of storage at 20 degC (water Rvb = 98.3%); type: functional
Summary of the method: (§3)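 Fruit were surface-disinfected in 1 g/L hypochlorite for 30 s, rinsed, dried, then wounded twice equatorially (2 mm × 2 mm rod). Inoculation was a 1 min dip in P. digitatum conidia, 1 × 10^5 conidia/mL final. Fruit were held 20 h at 20 °C and 90% RH, dipped 1 min (SBC wt/vol), and air-dried. Storage was 20 °C, 90% RH. Decay incidence (% fruit with lesions) was scored at 5 d for mandarins and 7 d for oranges. Three replicates of 40 fruit were used; arcsin-transformed data were compared by LSD, p ≤ 0.05.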

Penicillium digitatum [7] = assay: Fungicidal activity against Penicillium digitatum infected Valenica oranges assessed as fruit weight loss at 400 mg/L treated for 1 min at 40 degC postharvest at 20 hr after fungal conidial inoculation measured after 14 days of storage at 17 degC in presence of 2% SBC (water Rvb = 9.20%); type: functional
Penicillium digitatum [8] = assay: as §2, with “0.5%” for “1%”, “85.8%)” for “54.2%)”; type: functional
Penicillium digitatum [9] = assay: Fungicidal activity against TBZ-resistant Penicillium digitatum infected Nova mandarins assessed as postharvest green mold incidence at 400 mg/L treated for 1 min at 40 degC at 20 hr after fungal conidial inoculation measured after 5 days of storage at 20 degC (water Rvb = 96.7%); type: functional
Fruit surface [10] = assay: Drug residues on Citrus sinensis cvs. Salustiana (Salustiana oranges) fruit surface at 600 mg/L treated for 3 min at 20 degC postharvest measured after overnight incubation at 17 degC by GC analysis; type: ADME; settings: 0.05 h; summary of the method: as §1
Fruit [11] = assay: Drug residues in Citrus sinensis cvs. Valencia late (Valencia oranges) at 200 mg/L treated for 1 min at 50 degC postharvest measured immediately post-drug treatment by GC analysis; type: ADME
Summary of the method: (§4)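 'Valencia' oranges were dipped 1 min in TBZ at 600 mg/L (20 °C, ±0.5, 1 or 2% wt/vol SBC), 400 mg/L (40 °C, ±SBC) or 200 mg/L (50 °C, alone), then air-dried. They were sampled at 0, 10 and 20 days at 17 °C. Peel of five fruit was frozen, and 5 g of homogenate was extracted with ethyl acetate/hexane (1/1) plus NaCl. The extract was dried under N2, taken up in acetone and analysed by GC. Results are mg/kg on a whole-fruit basis.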

Penicillium digitatum [12] = assay: Fungicidal activity against TBZ-resistant Penicillium digitatum infected Valencia oranges assessed as postharvest green mold incidence at 400 mg/L treated for 1 min at 40 degC at 20 hr after fungal conidial inoculation measured after 7 days of storage at 20 degC in presence of 0.5% SBC (water Rvb = 81.7%); type: functional
Penicillium digitatum [13] = assay: Fungicidal activity against TBZ-resistant Penicillium digitatum infected Valencia oranges assessed as postharvest green mold incidence at 200 mg/L treated for 1 min at 50 degC at 20 hr after fungal conidial inoculation measured after 7 days of storage at 20 degC (water Rvb = 56.7%); type: functional
Fruit [14] = assay: Drug residues in Citrus sinensis cvs. Valencia late (Valencia oranges) at 600 mg/L treated for 1 min at 20 degC postharvest measured after 20 days of storage at 17 degC in presence of 0.5% SBC by GC analysis; type: ADME; summary of the method: as §4
Penicillium digitatum [15] = assay: Fungicidal activity against Penicillium digitatum infected Valenica oranges assessed as fruit weight loss at 600 mg/L treated for 1 min at 20 degC postharvest at 20 hr after fungal conidial inoculation measured after 21 days of storage at 17 degC in presence of 1% SBC (water Rvb = 11.20%); type: functional
Penicillium digitatum [16] = assay: Fungicidal activity against TBZ-sensitive Penicillium digitatum infected Nova mandarins assessed as postharvest green mold incidence at 600 mg/L treated for 1 min at 20 degC at 20 hr after fungal conidial inoculation measured after 5 days of storage at 20 degC (water Rvb = 100%); type: functional; summary of the method: as §3
Fruit [17] = assay: Drug residues in Citrus sinensis cvs. Valencia late (Valencia oranges) at 600 mg/L treated for 1 min at 20 degC postharvest measured immediately post-drug treatment in presence of 2% SBC by GC analysis; type: ADME; summary of the method: as §4
Penicillium digitatum [18] = assay: Fungicidal activity against Penicillium digitatum infected Valenica oranges assessed as fruit weight loss at 400 mg/L treated for 1 min at 40 degC postharvest at 20 hr after fungal conidial inoculation measured after 21 days of storage at 17 degC (water Rvb = 8.83%); type: functional
Cuticular wax = assay: Drug residues in Citrus sinensis cvs. Salustiana (Salustiana oranges) cuticular wax at 600 mg/L treated for 1 min at 20 degC postharvest measured after overnight incubation at 17 degC by GC analysis; type: ADME; summary of the method: as §1
Penicillium digitatum [19] = assay: Fungicidal activity against Penicillium digitatum infected Valenica oranges assessed as fruit weight loss at 400 mg/L treated for 1 min at 40 degC postharvest at 20 hr after fungal conidial inoculation measured after 7 days of storage at 17 degC in presence of 2% SBC (water Rvb = 4.70%); type: functional
Penicillium digitatum [20] = assay: Fungicidal activity against TBZ-sensitive Penicillium digitatum infected Valencia oranges assessed as postharvest green mold incidence at 400 mg/L treated for 1 min at 40 degC at 20 hr after fungal conidial inoculation measured after 7 days of storage at 20 degC (water Rvb = 66.7%); type: functional
Inner fruit [21] = assay: Drug residues in Citrus sinensis cvs. Salustiana (Salustiana oranges) inner fruit at 600 mg/L treated for 1 min at 20 degC postharvest measured after overnight incubation at 17 degC by GC analysis; type: ADME; summary of the method: as §1

With `c1ccc2[nH]c(-c3cscn3)nc2c1` [THIABENDAZOLE] as the molecule, how does the Drug uptake (Fruit surface [1]) read?
Its Drug uptake is 0.66 mg/kg.

And the Activity (Penicillium digitatum [2])?
Its Activity is 25%.

What about the Activity (Penicillium digitatum [3]) of the same molecule?
Its Activity is 8.54%.

What about the Drug uptake (Inner fruit [4]) of the same molecule?
Its Drug uptake is 0.4 mg/kg.

What about the Activity (Penicillium digitatum [5]) of the same molecule?
The Activity was 6.26%.

And the Activity (Penicillium digitatum [6])?
Its Activity is 3.3%.

What about the Activity (Penicillium digitatum [7]) of the same molecule?
Its Activity is 9.45%.

What about the Activity (Penicillium digitatum [8]) of the same molecule?
The Activity was 38.3%.

And the Activity (Penicillium digitatum [9])?
Its Activity is 88.3%.

And the Drug uptake (Fruit surface [10])?
Its Drug uptake is 0.69 mg/kg.

What about the Drug uptake (Fruit [11]) of the same molecule?
The Drug uptake was 0.45 mg/kg.

What about the Activity (Penicillium digitatum [12]) of the same molecule?
Its Activity is 14.2%.

What about the Activity (Penicillium digitatum [13]) of the same molecule?
Its Activity is 37.5%.

What about the Drug uptake (Fruit [14]) of the same molecule?
The Drug uptake was 1.31 mg/kg.

What about the Activity (Penicillium digitatum [15]) of the same molecule?
The Activity was 12.35%.

And the Activity (Penicillium digitatum [16])?
Its Activity is 0%.

What about the Drug uptake (Fruit [17]) of the same molecule?
The Drug uptake was 1.22 mg/kg.

What about the Activity (Penicillium digitatum [18]) of the same molecule?
The Activity was 8.96%.

What about the Drug uptake (Cuticular wax) of the same molecule?
Its Drug uptake is 0.17 mg/kg.

And the Activity (Penicillium digitatum [19])?
The Activity was 4.55%.

What about the Activity (Penicillium digitatum [20]) of the same molecule?
Its Activity is 14.2%.

And the Drug uptake (Inner fruit [21])?
Its Drug uptake is 0.13 mg/kg.
